# INS-1E rescue: INS-1E beta cell protection from cytokine death. INS-1E cytokine-induced death, ATP luminescence, 48 h; normalised: neutral wells 0, positive control 100. protection from cytokine-induced ATP loss, % at 10 µM. 20,000 compounds, 0.1% hits;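 active = mean replicate protection from cytokine-induced ATP loss at least 50% and at least 75% of replicates each reaching 50%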
#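 Assay system: INS-1E rat insulinoma cells. Amount: 8000 cells per well. Medium: phenol-red-free RPMI with 5% fetal bovine serum. Reagent: IL-1β, TNF-α and IFN-γ cytokine mix. Doses: one compound concentration, pin transfer. Schedule: 48 h co-treatment, 10 min post-lysis read. Detection: CellTiter-Glo luminescence measuring cellular ATP.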
# T cruzi intra: blocks T. cruzi growth inside host cells | AID 651903 | 22,000 compounds, 4.9% hits | activity score (inhibition), % at 5.01 µM | intracellular Trypanosoma cruzi in host cells, plate reader; in the data active = activity score above about 55%;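 note: parasites and compound incubated about four days before reading; 0% = median of neutral control wells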
# A1 apoptosis 2: blocks A1, raising caspase activity; MEF A1-2A-BIM cells, caspase-Glo luminescence, 3 h; percent of clofoctol response, DMSO zero; caspase activation, % (no concentration beside the values); 24,000 tested, under 10 active; AID 2465; in the data active = caspase activation above about 5.9%
#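 system = A1-2A-BIM-expressing MEF cells | quantity = 2500 MEF cells/well | dosing = 50 nL compound per well, pinned | schedule = overnight cell settling, then 3 h compound exposure, 37 °C | signal = luminescence from DEVD-luciferin Caspase-Glo reagent, 1:1 in 50 mM HEPES, 1 h RT | read-out = Caspase-3/7 activation, seen as rise in luminescence signal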
# * marks the source's active call; other numbers are inactive results; . = no result shown. The sample as a whole holds a higher share of hits than the screen did.
SMILES,INS-1E rescue,T cruzi intra,A1 apoptosis 2
C[C@@H]1CN([C@@H](C)CO)C(=O)c2cc(NC(=O)Cc3ccccc3)ccc2O[C@@H](C)CCCCO[C@H]1CN(C)C(=O)Nc1ccccc1,.,.,-0.8
COc1ccc(S(=O)(=O)N(C)C[C@@H]2Oc3c(NC(=O)c4cc(C)nn4C)cccc3C(=O)N([C@@H](C)CO)C[C@H]2C)cc1,24.6,28.5,1.0
C[C@H]1CN([C@@H](C)CO)C(=O)Cc2cc(NC(=O)NC3CCCCC3)ccc2O[C@@H]1CN(C)Cc1ccc(Cl)c(Cl)c1,-20.8,65.4*,0.6
COc1ccc(NC(=O)Nc2ccc3c(c2)C(=O)N([C@H](C)CO)C[C@H](C)[C@H](CN(C)Cc2ccc(C(F)(F)F)cc2)OCCCC[C@@H](C)O3)cc1,-4.0,71.4*,.
C[C@@H]1CN([C@H](C)CO)C(=O)Cc2cc(NC(=O)Nc3cccc4ccccc34)ccc2O[C@H]1CN(C)Cc1ccc(C(F)(F)F)cc1,-53.8,58.7*,0.2
C[C@@H]1CN([C@@H](C)CO)C(=O)Cc2cc(NC(=O)c3ccncc3)ccc2O[C@@H]1CN(C)Cc1ccc(C(=O)Nc2ccccc2N)cc1,-13.1,52.7,1.5
O=C(O)CCCCCCC(=O)NN=C1CCCCCCC1,7.6,-20.7,-0.6
Cc1ccc(S(=O)(=O)Nc2cccc3c2O[C@@H](CN(C)Cc2ccc(-c4ccccc4)cc2)[C@@H](C)CN([C@@H](C)CO)C3=O)cc1,-66.8,73.9*,.
O=C(O)c1cccc(/C=N/NC(=O)c2ccc(C(=O)NO)cc2)c1,11.0,-6.6,-0.3
Cc1ccc(S(=O)(=O)Nc2cccc3c2O[C@H](CN(C)Cc2ccc(C(=O)Nc4ccccc4N)cc2)[C@@H](C)CN([C@@H](C)CO)C3=O)cc1,0.2,44.0,2.1
C[C@H]1CN([C@@H](C)CO)C(=O)c2cccc(NC(=O)c3ccc(-c4nccs4)cc3)c2O[C@H]1CN(C)Cc1ccc(-c2ccccc2)cc1,-48.8,66.0*,.
C[C@@H]1CN([C@@H](C)CO)C(=O)c2cc(NC(=O)Nc3ccc(C(F)(F)F)cc3)ccc2O[C@@H]1CN(C)Cc1ccc(C(F)(F)F)cc1,-62.2,52.0,-0.3
Cc1ccc(S(=O)(=O)Nc2cccc3c2O[C@@H](CN(C)Cc2ccc4c(c2)OCO4)[C@@H](C)CN([C@H](C)CO)C3=O)cc1,-8.0,-11.5,.
C[C@H]1CCCCO[C@@H](CN(C)C(=O)C2CCCCC2)[C@@H](C)CN([C@@H](C)CO)C(=O)c2cc(NC(=O)Nc3ccc(C(F)(F)F)cc3)ccc2O1,.,.,1.0
COc1ccc([C@@H]2C=C(C(=O)O)O[C@H](OCc3ccc(CO)cc3)C2)cc1,.,.,0.0
C[C@H](CO)N1C[C@H](C)[C@@H](CN(C)S(=O)(=O)c2ccc(Cl)cc2)Oc2c(NC(=O)c3ccc(-c4nccs4)cc3)cccc2C1=O,1.8,29.9,.
C[C@H](CO)N1C[C@H](C)[C@H](CN(C)S(=O)(=O)c2ccccc2)OCc2cnnn2CCCC1=O,.,-10.6,.
C[C@@H]1CN([C@H](C)CO)C(=O)c2cccc(NC(=O)Nc3ccc4c(c3)OCO4)c2O[C@@H]1CN(C)Cc1ccc(C(=O)Nc2ccccc2N)cc1,10.5,68.0*,.
COC(=O)[C@H](Cc1ccc(N=[N+]=[N-])cc1)N1CC2=C[C@H]([C@@H](O)Cc3ccccc3)n3c(=O)n(C)c(=O)n3[C@@H]2[C@@H](C2CC2)O1,.,.,-0.4
C[C@@H]1CN([C@@H](C)CO)C(=O)c2cc(NC(=O)Nc3ccc(C(F)(F)F)cc3)ccc2O[C@@H]1CN(C)S(=O)(=O)c1ccc(F)cc1,-12.8,67.6*,-0.8
COC(=O)CCCCCCC(=O)N/N=C/c1ccc(O)c2ccccc12,18.4,-1.5,0.0
C[C@@H]1CN([C@@H](C)CO)C(=O)Cc2cc(NC(=O)Nc3ccc(C(F)(F)F)cc3)ccc2O[C@@H]1CN(C)Cc1ccc2c(c1)OCO2,-34.6,58.3*,.
CC(C)(C)OC(=O)NC1(/C=N/NC(=O)c2cccc(C(=O)NO)c2)CCCC1,-12.5,-8.8,.
COC(=O)CCCCCCC(=O)N/N=C/c1cc(Br)cs1,2.5,-16.6,1.1
COC(=O)CCCCCCC(=O)N/N=C/c1ccc(CO)o1,1.5,2.6,-0.2
SMILES,INS-1E rescue,T cruzi intra,A1 apoptosis 2
C[C@H]1CN([C@@H](C)CO)C(=O)c2cccc(NC(=O)Nc3ccc4c(c3)OCO4)c2O[C@H]1CN(C)Cc1ccc2c(c1)OCO2,-12.4,-17.4,.
C[C@H](CO)N1C[C@H](C)[C@H](CN(C)S(=O)(=O)c2ccc(Cl)cc2)Oc2ccc(NC(=O)Cc3cn(C)c4ccccc34)cc2C1=O,-8.5,50.0,-0.7
COc1ccc(S(=O)(=O)Nc2ccc3c(c2)C(=O)N([C@@H](C)CO)C[C@@H](C)[C@@H](CN(C)Cc2ccc(Cl)c(Cl)c2)O3)cc1,-25.4,11.8,1.1
Cn1cc(/C=N/NC(=O)c2ccccn2)c2ccccc21,-9.7,6.2,-1.2
C[C@H]1CN([C@@H](C)CO)C(=O)c2cccc(NC(=O)Nc3ccc4c(c3)OCO4)c2O[C@@H]1CN(C)Cc1ccc(C(=O)Nc2ccccc2N)cc1,10.3,68.1*,-0.8
COC(=O)CCCCCCC(=O)N/N=C/c1ccc(OCC(N)=O)cc1,12.5,-21.8,-0.2
O=C(NO)c1cccc(C(=O)N/N=C/c2ccc(F)c(Oc3ccccc3)c2)c1,5.7,-37.4,.
C[C@@H]1CN([C@H](C)CO)C(=O)c2cccc(NC(=O)C3CC3)c2O[C@@H]1CN(C)Cc1ccc(C(F)(F)F)cc1,-1.4,-17.1,.
C[C@H](CO)N1C[C@H](C)[C@H](CN(C)Cc2ccccc2)Oc2ccc(NC(=O)Nc3cccc4ccccc34)cc2CC1=O,-10.5,40.1,.
C[C@@H]1CN([C@H](C)CO)C(=O)Cc2cc(NC(=O)Cc3cn(C)c4ccccc34)ccc2O[C@@H]1CN(C)Cc1ccccc1,-21.2,52.3,.
C[C@H]1CN([C@@H](C)CO)C(=O)c2cccc(NC(=O)Nc3ccc(F)cc3)c2O[C@@H]1CN(C)Cc1ccc(-c2ccccc2)cc1,-33.6,-14.5,-1.6
COc1cccc(S(=O)(=O)N(C)C[C@@H]2Oc3ncc(C#Cc4ccc(F)cc4)cc3C(=O)N([C@H](C)CO)C[C@@H]2C)c1,.,72.9*,-0.5
COc1cc(/C=C/C=N/NC(=O)c2cccc(C(=O)NO)c2)ccc1O,-1.9,-21.6,0.4
C[C@@H]1CN([C@@H](C)CO)C(=O)c2cccc(NC(=O)Nc3ccccc3)c2O[C@H]1CN(C)Cc1ccc(Cl)c(Cl)c1,-32.2,58.9*,.
COc1ccc(/C=N/NC(=O)c2ccccc2O)cc1,-29.5,-17.5,-3.1
COc1ccc(NC(=O)Nc2ccc3c(c2)C(=O)N([C@H](C)CO)C[C@H](C)[C@H](CN(C)Cc2ccc(Cl)c(Cl)c2)OCCCC[C@H](C)O3)cc1,.,.,-1.5
COc1ccc([Si](C)(C)[C@H]2[C@H](CCO)O[C@@]3(C(=O)N(c4ccccc4)c4ccccc43)[C@@H]2C)cc1,.,.,-1.4
Cc1cc(C(=O)Nc2cccc3c2O[C@H](CN(C)CC2CC2)[C@H](C)CN([C@@H](C)CO)C3=O)n(C)n1,-6.6,60.7*,0.1

# Assay outcomes deposited in PubChem BioAssay by Broad Institute.
